# Screening data as filed in PubChem.
# Rows were chosen to be rich in hits. Some 2.1% of all compounds tested hit in one or more screens of this group.
# aDG glyco act = increases alpha dystroglycan glycosylation. Pro5-aDG cells, alpha-DG glycosylation AlphaScreen (IIH6); 0% Pro5, 100% B10-LARGE cell signal. activation, % at 10 µM. 360,000 compounds, 0.22% hits. AID 624168;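 active = activation of at least 8% versus controls, or a plate z-score of at least 8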;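 also: Pro5 are CHO cells carrying HIG-tagged alpha-DG that lacks glycosylation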
# PfGluPho inh = PfG6PD (Plasmodium falciparum) enzyme inhibition. inhibition, % at 20 µM. 350,000 compounds, 0.78% hits. PfGluPho enzyme, NADPH resazurin-diaphorase fluorescence;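 active = inhibition reaching at least a set limit at 20 µM in the primary screen, cut at about 59% in these data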;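 also: 0% = DMSO wells with substrate and 100% = DMSO wells lacking glucose-6-phosphate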
# HKDC1 inhibitor = blocks human hexokinase HKDC1 activity | Q2TB90 | recombinant HKDC1, G6PDH/diaphorase resazurin coupled fluorescence | inhibition, % at 20 µM | 340,000 compounds, 0.16% hits | AID 493160;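 active = inhibition above about 35% when tested at 20 µM, limit read from the data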;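 also: plate controls were DMSO wells with enzyme for no effect and DMSO wells lacking enzyme for full effect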
#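 Assay system: in-house recombinant HK5 (HKDC1) enzyme. Input: HKDC1 at 5 µg/mL. Medium: Tris pH 8.0 buffer with MgCl2, Tween-20, BSA, BME. Dosing: single 20 µM dose. Schedule: 90 min reaction incubation at room temperature, dark. Signal: resazurin-to-resorufin fluorescence via G6PDH and diaphorase coupling, 525/613 nm. Controls: DMSO-enzyme wells negative, buffer-substituted wells positive.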
# Beta2AR agonist = activates human beta-2 adrenergic receptor causing internalization; Am2.2-beta2AR cells, FAP receptor internalization, flow cytometry; response, % (concentration not given with the values); P07550; 340,000 compounds, 0.43% hits;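 active = response above a set limit, near 3 SD of response in nonfluorescent compounds, cut at about 42% in these data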
# Target sequence (P07550 whole entry, looked up): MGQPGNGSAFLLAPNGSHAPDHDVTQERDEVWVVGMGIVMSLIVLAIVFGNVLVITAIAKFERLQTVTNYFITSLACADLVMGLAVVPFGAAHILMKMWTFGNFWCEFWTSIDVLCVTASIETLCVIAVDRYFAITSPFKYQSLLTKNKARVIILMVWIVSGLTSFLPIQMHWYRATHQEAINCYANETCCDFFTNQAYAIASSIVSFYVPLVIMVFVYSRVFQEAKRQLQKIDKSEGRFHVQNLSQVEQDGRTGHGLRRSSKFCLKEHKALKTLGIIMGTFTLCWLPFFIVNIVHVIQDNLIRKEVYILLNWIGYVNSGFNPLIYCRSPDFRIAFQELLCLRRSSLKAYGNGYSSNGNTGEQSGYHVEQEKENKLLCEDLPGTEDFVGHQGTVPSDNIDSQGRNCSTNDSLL
# H9c2 protect = myocardial damage modulation in H9c2 cells; H9c2 cardiomyocytes, H2O2 injury protection, ATPLite, 2 h; protection from H2O2 cell death, % at 20 µM; 360,000 compounds, 0.63% hits;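 active = compounds giving at least 50% protection of heart cells from peroxide-induced death in the single-dose screen, raw or plate-pattern-corrected value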;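 also: 0% = DMSO wells with peroxide and 100% = DMSO wells without peroxide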
# UCH37 inh = inhibitors of human deubiquitinating enzyme UCH37; Q9Y5K5; 330,000 compounds, 0.33% hits; inhibition, % (test concentration not listed); AID 588478; purified proteasome/UCH37, Ub-AMC cleavage fluorescence;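 active = mean inhibition over replicate wells above about 20%, limit read from the data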;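 also: 0% = compound-free wells with enzyme and 100% = wells lacking proteasome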
# Target sequence (Q9Y5K5 whole entry, looked up): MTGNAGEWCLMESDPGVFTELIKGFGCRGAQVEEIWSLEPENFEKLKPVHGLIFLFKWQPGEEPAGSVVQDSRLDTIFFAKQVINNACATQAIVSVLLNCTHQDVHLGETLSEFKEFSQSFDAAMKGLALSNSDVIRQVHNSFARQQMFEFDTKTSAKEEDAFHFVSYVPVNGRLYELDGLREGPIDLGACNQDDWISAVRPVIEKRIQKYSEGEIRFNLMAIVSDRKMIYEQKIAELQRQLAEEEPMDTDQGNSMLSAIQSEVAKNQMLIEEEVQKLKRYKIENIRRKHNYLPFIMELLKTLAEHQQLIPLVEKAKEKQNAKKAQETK
#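 assay system = human UCH37 enzyme supplied as purified proteasome complex | amount = proteasome at 0.15 nM in the dispensed enzyme solution | schedule = 30 min compound-proteasome preincubation then 25 min substrate reaction, room temperature | measured by = fluorescence, ex 355 nm, em 460 nm | benchmarks = no-proteasome wells (full inhibition) and compound-free wells (no inhibition)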
# Active calls of the source: *; i = inactive; . = not tested or not shown.
SMILES,aDG glyco act,PfGluPho inh,HKDC1 inhibitor,Beta2AR agonist,H9c2 protect,UCH37 inh
CN1CCc2c(sc(NC(=O)c3ccc4ccccc4c3)c2C(N)=O)C1,18.7*,.,.,-32.5,-7.7,.
CCCCCCC1CC(C)(C(C)=NNC(N)=O)OC1=O (stereo not given),.,.,.,.,.,0.6
CC1(OC(=O)CCc2ccccc2)C(=O)C=C2C=C(c3ccc(C#N)cc3)N(CC3CC3)C=C2C1=O (stereo not given),0.4,39.8,14.1,-6.1,-1.1,.
O=C(CCc1nc2ccccc2c(=O)[nH]1)N1CCN(S(=O)(=O)c2ccc(Cl)c(C(F)(F)F)c2)CC1,0.0,12.1,1.3,8.1,36.6,1.3
O=c1[nH]c(SCc2n[nH]c(=S)n2-c2ccccc2)nc2sc3c(c12)CCC3,0.1,7.8,0.9,12.2,61.9*,3.7
Fc1ccccc1C=NN1CCN(Cc2ccccc2Cl)CC1,.,.,.,.,.,3.7
Cn1nnnc1Sc1ncnc2scc(-c3ccc(F)cc3)c12,0.2,-4.1,9.7,10.1,16.9,0.8
CCCCCCCCCCCCCCCC[n+]1cccc2ccccc21,0.0,11.7,28.0,27.7,-21.6,87.7*
Nc1ccc2c(c1)Cc1cc([N+](=O)[O-])ccc1-2,0.3,6.3,-9.1,-4.0,-8.7,29.2*
CCC(=O)n1nc(-c2ccccc2)nc1N,-0.1,-27.6,-4.8,-1.0,-7.4,22.5*
COc1cc(C=NNC(=O)Cc2ccccc2)cc([N+](=O)[O-])c1O,.,.,.,.,.,21.9*
CC(=O)c1sc(NC(=O)c2cc3c(C)nn(-c4ccccc4)c3s2)nc1C,0.2,-23.7,-2.2,9.8,-5.7,-94.8
CCOc1ccc(N(CC(=O)NN=Cc2ccc(OC(C)C)cc2)S(C)(=O)=O)cc1,.,.,.,.,.,-0.2
Cc1ccc(C(=O)NN=C2CCCc3ccccc32)c(C)c1,.,.,.,.,.,0.0
COc1ccc(NN=C(C#N)C(=N)N2CCCCC2)cc1,.,.,.,.,.,10.6
CCn1c(SCC(=O)NN=Cc2ccc(O)c(OC)c2)nc2ccccc21,.,.,.,.,.,3.4
CN(CC(=O)N1CCN(c2cccc(Cl)c2)CC1)S(=O)(=O)c1cccs1,0.1,8.4,-2.3,53.0*,0.1,0.2
O=c1cc(-c2ccncc2)oc2ccccc12,-0.2,-24.9,-4.8,0.5,53.1*,2.6
Cc1ccc(C)c(NC(=O)C(Sc2ncnc3ccccc23)c2ccccc2)c1 (stereo not given),1.2,1.8,-5.6,-6.9,54.8*,1.1
O=[N+]([O-])c1cc(Cl)c(O)c2ncccc12,0.3,37.7,9.4,13.6,13.3,24.7*
CC12CNCC(C)(CN(C(c3ccccc3)c3ccccc3)C1)C2,0.3,0.6,-4.1,89.7*,-20.3,3.5
Cc1ccc[n+](CC(=O)/C=C2\N(C)c3ccccc3C2(C)C)c1,-0.2,-5.1,-8.3,5.4,-4.6,20.4*
CCN(CC)S(=O)(=O)c1ccc(NN=C(C)c2cccnc2)nc1,.,.,.,.,.,9.1
COc1ccc(CN2C(=O)C(C)Nc3ncnc(N4CCN(c5ccccc5)CC4)c32)cc1 (stereo not given),-0.1,6.9,0.9,-5.2,31.6,2.9
Cc1ccc(N=Nc2ccc(O)c(C=NNC(=O)c3ccc(N)cc3)c2)cc1C,.,.,.,.,.,8.6
SMILES,aDG glyco act,PfGluPho inh,HKDC1 inhibitor,Beta2AR agonist,H9c2 protect,UCH37 inh
Cc1cccc(CCN2C(N(C)C)=NC[C@@H]2CC(C)C)c1,-0.1,-5.1,2.9,-1.4,-6.3,33.5*
C=CCOc1c(Br)cc(CNc2ccc(NC(=O)CCC)cc2)cc1OCC,0.0,13.1,-0.6,-7.9,-9.2,-4.1
Fc1ccccc1NC(=S)N1CCN(C/C=C/c2ccccc2)CC1,-0.1,-1.7,-6.9,56.1*,-8.9,-0.9
Cc1ccc(CC#N)c(-c2c(CC#N)ccc(C)c2C)c1C,0.2,5.2,.,.,2.4,.
O=C(NN=Cc1cc(Br)ccc1O)c1ccc(S(=O)(=O)N2CCCCC2)cc1,.,.,.,.,.,1.1
Cc1cc(-c2ccccc2)nc(NN=Cc2ccc(N(C)C)cc2)n1,.,.,.,.,.,6.3
Cc1ccc(-n2nc3cc(C)c(N)cc3n2)cc1,0.7,22.4,12.3,-2.4,-16.6,-208.4
COc1ccc2c(c1)c(C(=O)CN1CCC3(CC1)OCCO3)c(C)n2C,0.1,-5.0,1.6,-0.9,4.7,27.4*
COc1ccc(C=NNC(=O)CC(=O)Nc2cccc(Cl)c2)cc1OC,.,.,.,.,.,0.8
O=c1/c(=C\c2cc([N+](=O)[O-])cc([N+](=O)[O-])c2O)sc2nc3ccccc3n12,1.0,46.3,33.1,-6.6,5.0,.
O=C(N/N=C/c1ccc([N+](=O)[O-])o1)c1cc2ccccc2o1,3.6*,37.7,-3.7,5.2,-11.0,.
CC(C)(C)Nc1nc(Cl)nc(N(C#N)CN2C(=O)c3ccccc3S2(=O)=O)n1,0.3,-23.7,-9.4,45.3*,-7.0,1.0
Cc1ccc(N=Nc2ccc(O)c(/C=N\NC(=O)c3ccc(N)cc3)c2)cc1C,-0.9,6.0,-1.6,-6.0,55.5*,.
C/C=C(/C)C(=O)OC1CC(C)(C)C[C@H]2C3=CC[C@@H]4[C@@]5(C)CCC(O[C@@H]6O[C@@H](C(=O)O)[C@@H](O)C(O[C@@H]7OC[C@H](O)[C@@H](O)[C@@H]7O[C@@H]7OC(CO)C(O)[C@@H](O)[C@@H]7O)C6O[C@@H]6OC(CO)C(O)C(O)C6O)[C@@](C)(CO)[C@@H]5CC[C@]4(C)[C@]3(C)CC(O)[C@@]12CO (stereo not given in full),0.6,-1.2,-3.1,10.8,-17.4,0.6
CCN(CC)CCCN=C1N[C@@H](c2cccc(F)c2)C(C(=O)OC)=C(C)N1Cc1ccccc1,0.9,1.1,-5.2,65.9*,-12.4,1.5
COc1ccc(-c2cnnc(NN=Cc3ccc(C)o3)n2)cc1,.,.,.,.,.,6.0
CN(C)C(=O)CSC1c2ccccc2C(=O)N1c1ccccc1 (stereo not given),-0.2,-11.9,-11.2,-8.1,1.3,0.5
COc1ccc2c(c1)c(C(=O)CN1CCOCC1)c(C)n2C,-0.1,7.0,6.7,8.1,3.6,2.0
Cc1cc(-c2ccccc2)nc(NN=Cc2ccccc2F)n1,.,.,.,.,.,-0.8
O=C(CCc1ccc(S(=O)(=O)NC2CCCCC2)cc1)N(Cc1ccccc1)Cc1ccccc1,0.9,7.2,-2.5,4.5,-7.0,32.6*
Cc1cccc(C=NNC(=O)c2ccc(Cl)cc2)c1O,.,.,.,.,.,1.3
CCCC(=NNC(=O)c1ccc(OC)c(OC)c1)c1ccccc1,.,.,.,.,.,-0.2
O=C(N/N=C/c1cn(-c2ccccc2)nc1-c1cccnc1)c1ccccc1,-0.3,12.2,-8.8,-5.5,60.6*,.
CN(C)CCCN1c2ccccc2Sc2ccccc21,-0.3,4.6,0.9,32.9,50.2*,1.3
CC(=NNc1ccc(F)cc1)c1ccncc1,.,.,.,.,.,-0.6
Cc1[nH]n(-c2ccccc2)c(=O)c1C=Nc1cccc(F)c1,-0.2,-9.2,3.6,-4.2,3.7,5.5
Cc1cc(C=NNC(=O)Cn2c3ccccc3c(=O)c3ccccc32)c(C)n1-c1ccccc1,.,.,.,.,.,-55.9
COCc1cc(=O)[nH]c(N=C(N)Nc2ccccc2C)n1,.,.,.,.,.,29.2*
CC(Nc1ncnc2sccc12)c1ccccc1 (stereo not given),2.2*,15.2,5.5,-3.0,-17.5,.
